Screening data: PubChem BioAssay, several laboratories
OX1R antag-1 = antagonists of human orexin 1 receptor | O43613 | CHO/OX1R cells, Fluo-8 calcium fluorescence, orexin A | inhibition, % at 5 µM | 330,000 compounds, 0.43% hits | AID 434989;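 active = inhibition above its plate's threshold, mean inhibition of all tested compounds on the plate plus 3 SD, cut at about 37% in these data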
Target sequence (O43613 whole entry, looked up): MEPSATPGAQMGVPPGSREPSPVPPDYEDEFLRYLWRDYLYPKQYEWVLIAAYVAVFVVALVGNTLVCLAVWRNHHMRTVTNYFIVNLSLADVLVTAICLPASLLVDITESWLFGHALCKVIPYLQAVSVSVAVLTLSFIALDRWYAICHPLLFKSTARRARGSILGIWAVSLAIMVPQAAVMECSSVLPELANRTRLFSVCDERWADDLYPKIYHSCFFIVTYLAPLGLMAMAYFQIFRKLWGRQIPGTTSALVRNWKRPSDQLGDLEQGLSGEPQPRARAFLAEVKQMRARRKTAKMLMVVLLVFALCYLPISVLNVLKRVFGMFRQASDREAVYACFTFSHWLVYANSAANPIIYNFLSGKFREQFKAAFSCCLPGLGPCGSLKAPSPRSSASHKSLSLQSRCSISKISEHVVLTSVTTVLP
CHO parental Ca = counter-screen: ATP calcium response change in parental CHO cells. parental CHO-K1, ATP-induced calcium, Fluo-8 fluorescence. inhibition, % at 5.6 µM. 330,000 compounds, 0.63% hits. AID 463079;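 active = inhibition above that plate's mean sample inhibition plus 3 SD, cut at about 26% in these data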
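Test system: parental CHO cells; detection: calcium-sensitive Fluo-8 fluorescence; evaluation: percent inhibition of calcium signal; also added: ATP as calcium-mobilizing challenge; repeats: one well per compound; control set: ATP-challenged DMSO wells low, unchallenged DMSO wells high; compound: single nominal dose of 5.6 µM per compound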
NTR1 agonist = NTR1 (human) agonism | P30989 | activation, % at 20 µM | NTR1-U2OS beta-arrestin-GFP spot imaging, agonist mode | 330,000 compounds, 0.17% hits;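 active = activation at or above 40% of the spot to cytoplasm intensity ratio, with at least 20 cells analyzed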
OX1R antag-2 = antagonists of human orexin 1 receptor (OX1R). O43613. OX1R-expressing cells, FRET antagonist read-out. 330,000 compounds, 1.8% hits. inhibition, % at 6.6 µM; in the data active = inhibition mostly above about 38%, no sharp cut-off; inactive = mostly below about 40%
TAAR1 antag = human TAAR1 antagonism; Q96RJ0; CHO RD-HGA16 TAAR1, Fluo-8 calcium fluorescence, antagonist; inhibition, % at 3 µM; 360,000 compounds, 1.5% hits; AID 624466;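 active = inhibition above a per-plate cutoff, the mean inhibition of test compounds on that plate plus 3 SD, cut at about 49% in these data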
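test system = CHO RD-HGA16 cells bearing hTAAR1 | replication = singlicate | controls = DMSO-only wells and EC80 β-PEA-stimulated wells | reagent = EC80 β-phenethylamine stimulus | read-out basis = percent inhibition of PEA-evoked calcium signal, max/basal emission ratio | schedule = seeding 17-24 h prior, 75-min 37 °C, 30-min RT dye loading | signal = kinetic Fluo-8 calcium fluorescence measurement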
TAAR1 ag = human TAAR1 agonism; 360,000 compounds, 0.99% hits; CHO RD-HGA16 TAAR1, Fluo-8 calcium fluorescence; vehicle wells 0%, saturating PEA agonist 100%; AID 624467; activation, % at 3 µM;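 active = activation above the mean activation of all test compounds in the run plus 3 SD, cut at about 38% in these data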
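Signal – calcium-sensitive Fluo-8 signal, excitation 470-495, emission 515-575 nm · System – RD-HGA16 (CHO) cells co-expressing Gα16 and hTAAR1 · Incubation – 17-24 h seeding, 75 min 37 °C dye, 30 min RT · Compound dosing – 3 µM single concentration · Repeats – no replicates (n 1)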
Hits are given with their value; 0 = inactive; - = no result shown. Sampled rows, rich in hits. Any-hit rate of the full collection: about 4%.

SMILES	OX1R antag-1	CHO parental Ca	NTR1 agonist	OX1R antag-2	TAAR1 antag	TAAR1 ag
CSCCC(NC(=O)c1ccc([N+](=O)[O-])cc1Cl)C(=O)OCC(=O)NC(=O)CN1CCCC1=O (stereo not drawn)	0	0	0	56	0	0
Fc1ccc(N/N=C/c2ccncc2)c(F)c1	0	0	0	0	0	0
CC(C)(C)c1cc(C(=O)N/N=C/c2ccccn2)n[nH]1	0	0	0	0	0	0
CN(C(=O)CNC(=O)c1ccc(Br)o1)C1CCCCC1	0	0	0	0	0	0
N=C(N)SCc1cn(-c2ccccc2)nc1-c1ccc(Br)cc1	-	-	-	-	0	79
c1ccc2c(c1)oc1c(N3CCOCC3)ncnc12	0	0	0	0	0	0
O=C1C=C(N2CCOCC2)c2ccccc2C1=O	0	0	0	64	0	0
CCO/C=N/Nc1nc(C(F)(F)F)nc2c1cnn2Cc1ccccc1	0	0	0	0	0	0
CCC(C(=O)NCCC(C)C)n1ccc2cc(S(=O)(=O)N3CCCCC3)ccc21 (stereo not drawn)	0	52.7	0	0	-	-
COc1ccccc1CNC(=O)CSc1nc(-c2ccccc2)cn1N	0	0	0	73	0	0
COc1ccccc1-n1c(SCC(=O)NC2CC2)nc2ccccc2c1=O	0	0	0	0	0	0
Cc1[nH]c(C)c(S(=O)(=O)N2CCCCC2C)c1C(=O)N1CCCC1 (stereo not drawn)	0	0	0	0	0	0
Nc1[nH]c(C(=O)c2ccccc2)c(-c2ccc(Br)cc2)c1C(=O)c1ccccc1	-	-	-	-	0	0
CCCC(C)C(=O)Nc1ncc(S(=O)(=O)c2ccc([N+](=O)[O-])cc2)s1 (stereo not drawn)	0	0	0	0	62	89
Cc1ccc(C(=O)N2CCC[C@@H]2C(=O)N2CCC[C@@H]2C(=O)NCc2ccccc2)cc1C	-	-	-	-	0	0
CCN(CC(=O)NCc1cccs1)C(=O)c1ccc([N+](=O)[O-])o1	0	0	0	64	0	0
O=[n+]1c2c(n([O-])c3ccccc31)CCC2	0	0	0	0	-	-
Cc1c(Cl)cccc1NC(=S)NCc1ccccc1	0	0	0	0	0	0
COc1ccc(N2CCN(C(=O)c3ccc(NS(=O)(=O)c4ccc(F)c(F)c4)cc3)CC2)cc1	0	40	0	0	0	0
O=C(Cn1nnc(N2CCOCC2)n1)NN=Cc1ccccc1Cl	-	-	-	-	0	0
S=c1[nH]cc(-c2ccc(Cl)cc2)n1Cc1ccccc1	0	93	0	0	0	0
CN(C)CCN1C(=O)C(O)=C(C(=O)c2cc3ccccc3o2)C1c1ccccn1 (stereo not drawn)	0	0	0	49	-	-
C=CCNC(=O)COC(=O)c1ccc(Sc2nncn2C)c([N+](=O)[O-])c1	0	0	0	73	0	0
COc1ccccc1N(C)S(=O)(=O)c1ccc(C(=O)N(C)Cc2cccc(OC)c2OC)cc1	-	-	-	-	0	0
COc1ccc(CN2C(=S)NC(C)(C)CC2(C)O)cc1 (stereo not drawn)	0	0	0	0	0	0
SMILES	OX1R antag-1	CHO parental Ca	NTR1 agonist	OX1R antag-2	TAAR1 antag	TAAR1 ag
O=[N+]([O-])c1ccccc1CCc1cnc(Cl)s1	0	0	0	0	0	0
COc1ccc(-c2nn(-c3ccccc3)cc2C=O)cc1[N+](=O)[O-]	0	0	0	0	49	0
Cc1cc(Br)c2nc(-c3cccc(Br)c3)c(Cc3cccc(Cl)c3)n2c1	-	-	-	-	0	0
NNC(=O)C1CC(O)CN1S(=O)(=O)c1ccc2ccccc2c1 (stereo not drawn)	0	0	0	0	0	0
O=C(Nc1ccccc1Cc1ccccc1)c1ccccc1NS(=O)(=O)c1ccc(Cl)s1	0	0	0	77	0	0
COc1ccc2cc(C(=O)C3CCCN(C(=O)CCc4cnn(C)c4)C3)ccc2c1 (stereo not drawn)	0	0	0	0	0	0
CCOC(=O)c1ccc(NC(=O)c2nc[nH]c2C(=O)N(C)Cc2ccccc2)cc1	0	0	0	57	0	0
COc1cc2c(c3c1c(=O)c1ccccc1n3C)C=CC(C)(C)O2	-	-	-	-	0	0
CCOC(=O)c1ccc(NS(=O)(=O)c2cc(C)ccc2OC)cc1	0	24.3	0	0	0	0
O=C(/C=C/c1ccccc1)NC(=S)Nc1ccc(N2CCOCC2)cc1	0	0	0	0	54	0
C[C@H](NC(=O)N1CCn2c1nc1ccccc12)C(=O)NCCc1ccccc1	0	0	0	0	0	0
O=C(c1ccc([N+](=O)[O-])cc1[N+](=O)[O-])N1CCN(C(=O)C2CCCO2)CC1 (stereo not drawn)	0	0	0	34	0	0
O=C1CCCc2c1cc(C(=O)O)c(=O)n2-c1ccccc1	0	0	0	0	0	0
O=C(CC(NC(=O)OCc1ccccc1)C(=O)OCc1ccccc1)OCc1ccccc1 (stereo not drawn)	-	-	-	-	59	0
COCCCn1cnn2c(=O)c3ccccc3nc2c1=O	-	-	-	-	0	0
COc1ccc(CC(=O)O/N=C(\N)Cc2cccc3ccccc23)cc1	0	0	0	0	0	0
COC(=O)c1c(-c2ccc(S(C)(=O)=O)cc2)sc2ccc(OC)cc12	0	0	0	0	49	0
O=C(Nc1cccc(Cl)c1)Nc1csc([N+](=O)[O-])c1	0	62	0	50	0	0
CCOc1ccc(S(=O)(=O)N2CCCCCC2)cc1	0	0	0	0	0	0
O=C(COc1ncnc2cc([N+](=O)[O-])ccc12)NC1CCCCC1	0	0	0	56.2	0	0
O=C(NNC(=O)c1ccccc1O)c1ccc(-c2ccc([N+](=O)[O-])cc2)o1	0	0	0	54.6	0	0
CCN1CCN(S(=O)(=O)c2cc(OCC(=O)NC3CCCCC3)c(C)cc2Cl)CC1	0	0	0	0	0	0
CSc1ccc(Cn2c(C)c(C(=O)NCc3ccccc3C(F)(F)F)sc2=O)cc1	-	-	-	-	52	0
CCOC(=O)C1=C(C(=O)OCC)C2N(Cc3ccc(C#N)cc3)c3ccccc3[C@@]23C[C@@H](C(=O)OC)N(S(=O)(=O)c2ccc(OC)cc2)C3=N1 (stereo partly drawn)	-	-	-	-	0	0
COc1ccc(C(=O)C(=O)N2CCN(S(=O)(=O)c3cccc4c(N(C)C)cccc34)CC2)cc1OC	-	-	-	-	0	0
O=S(=O)(NCc1ccc(Cl)cc1)c1ccc(Br)cc1C1CC[C@@H](O)C1 (stereo partly drawn)	-	-	-	-	0	0
NS(=O)(=O)c1ccc(N/N=C/c2ccccn2)c([N+](=O)[O-])c1	0	0	0	46	0	0
Cc1cc(SCC(=O)O)nc2ccccc12	0	0	0	0	0	0
